The whole screen tested about 220,000 compounds, of which about 390 (0.18%) were called active. For the sample, actives were picked, then their nearest neighbours and some compounds at random. A number with no mark means an inactive call.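 How the source made its calls: active means activation above its plate's cutoff, the mean activation of test wells on that plate plus 3 SD (cut at about 19% in these data); inactive means the rest.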

The experiment concerns transient receptor potential cation channel N1 (TRPN1/NompC), Danio rerio. The experiment is described as follows: TRPN1 activation via calcium influx – cell-based, HEK293, calcium fluorescence, zebrafish, primary screen (AID 1424).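 Further: 0% = DMSO alone and 100% = 87 µM carbachol.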 The conditions noted are these: HEK293 zebrafish TRPN1-YFP, Fluo-8 calcium fluorescence; at 3 µM; hits give high values; 100% = response to 87 µM carbachol. An outline of the steps:
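Assay system: Zebrafish TRPN1-YFP in HEK293 cells | Incubation: Dye loading 1 h at 37 °C, then 30 min room temperature | Measured by: Kinetic Fluo-8 fluorescence, ex 470-495, em 515-575 nm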
Regarding `CCN1/C(=C/C(=S)Nc2ccccc2)Sc2ccccc21`, the activation was -1.89%.

Take `CCN1CCC2(CC1)N=C(c1ccc(F)cc1)C(=S)N2C(=O)c1ccc(C)cc1`: the activation was -0.33%.

With `Cc1ccc(N2CCN(S(=O)(=O)c3ccc(F)cc3)CC2)c(C)c1`, the activation was -1.18%.

Turning to `Cc1cccn2c(=O)c(/C=C3\SC(=S)N(CC(C)C)C3=O)c(NCCCOC(C)C)nc12`, the activation was 1.73%.

Take `CN(C)c1ccnc2sc(C(=O)c3ccccc3)c(N)c12`: the activation was -2.41%.

For `COc1ccc(C(=O)N/N=C(\C)CC(=O)Nc2ccc(Cl)cn2)cc1`, the activation was -1.34%.

In the case of `Cc1cc(Nc2ccc(Cl)cc2)nc(N2CCOCC2)n1`, the activation is -0.78%.

With `O=C(NCCCN1CCN(c2ccc(F)cc2)CC1)Nc1ccc([N+](=O)[O-])cc1`, the activation is 10.4%.

With `NS(=O)(=O)c1ccc(NC(=O)COC(=O)c2c3c(nc4ccccc24)/C(=C\c2ccc4c(c2)OCO4)CCC3)cc1`, the activation is 47.9% (active).

On to `Fc1ccc(NC(=S)N2CCc3[nH]c4ccccc4c3C2)cc1`, for which the activation was 3.02%.

For the compound `O=C(CNCc1ccc(Cl)cc1)Nc1cccc(C(=O)O)c1`, the activation was 0.21%.

Consider `COC(=O)c1ccc(CN2CCC(CO)(Cc3ccc(OC)cc3)CC2)cc1`, for which the activation was 4.67%.

Turning to `CCOC(=O)c1c(C)oc(C)c(C(=O)OCC)c1=O`, the activation is 1.29%.

Take `CN1CCN(NC(=O)c2ccc(S(=O)(=O)N3CCCCCC3)cc2)CC1`: the activation was 1.34%.

Regarding `CCOC(=O)/C(C#N)=C/c1ccc(N2CCCCC2)cc1`, the activation is 2.02%.

Turning to `O=[N+]([O-])/C=C1\CCCCCN1`, the activation was 3.32%.

Consider `CCOC(=O)C1(Cc2cccc(OC)c2)CCN(C(C)COC)CC1` (stereo not drawn), for which the activation was -0.77%.

`Cc1cccc(OCC(=O)NC(=S)Nc2ccccc2N2CCOCC2)c1`: the activation was -0.19%.

Consider `Cc1ccc(Nc2cc(C)nc3c(C)ccc([N+](=O)[O-])c23)cc1`, for which the activation was -2.21%.

Consider `Cc1nc2sc(C(=O)c3ccccc3)c(N)c2c2c1CCCC2`, for which the activation is -0.99%.

`COc1ccc(OC)c(-c2c(=O)n(OCc3ccccc3Br)c3ccccc3[n+]2[O-])c1`: the activation is -1.72%.

Turning to `CCN1/C(=C/c2ccc3ccc(C)cc3[n+]2CC)Sc2ccccc21`, the activation was 30.7% (active).

For `COc1ccc(C(=O)N/N=C2\CCS(=O)(=O)c3ccc(F)cc32)cc1OC`, the activation is 2.13%.

For `CCCc1nnc(SCC(=O)N2C(C)CCCC2C)n1CC` (stereo not drawn), the activation was 37.6% (active).

For `CCOC(=O)COc1nc(C)cc(C(F)(F)F)c1C#N`, the activation is -0.81%.

`Cc1onc(-c2ccccc2)c1C(=O)NNC(=S)NC(=O)c1ccc(F)cc1`: the activation was 13.6%.

Take `O=C(CCc1ccccc1)Nc1ncc([N+](=O)[O-])s1`: the activation was 9.35%.

Turning to `CC(C)OC(=O)CN1CCN(c2ccc(Cl)cc2)CC1`, the activation was 4.98%.

Consider `O=C(NCCc1c[nH]c2ccccc12)C(=O)NCC1CCCO1` (stereo not drawn), for which the activation was 0.46%.

With `CCCCCCCCCOC1OC(CO)C(O)C(O)C1NC(C)=O` (stereo not drawn), the activation was 1.72%.

Regarding `Cc1occc1C(=O)Nc1nnc(-c2ccncc2)s1`, the activation was 0.89%.

`Cc1ccc(NC(=O)CN(C)CC(=O)Nc2cccc(F)c2)cc1[N+](=O)[O-]`: the activation is 8.52%.

As for `Cc1ccc(O)c(NC(=O)COc2cc(C)ccc2C)c1`, the activation is -0.38%.

As to `CCc1ccc(NC(=O)C(C)OC(=O)/C=C/c2cccc([N+](=O)[O-])c2)cc1` (stereo not drawn), the activation was 2.04%.

Consider `O=C1CC(N2CCN(c3ccc(F)cc3)CC2)C(=O)N1c1ccccc1` (stereo not drawn), for which the activation is 0.96%.

For `COc1ccc(COC(=O)N/N=C(\C)CC(=O)Nc2ccc(Cl)cc2)cc1`, the activation was -1.28%.

Turning to `COc1cc(NC(=S)NCCSc2ccc(C)cc2)cc(OC)c1`, the activation is -3.08%.

`CCO/N=C(/C)c1c(O)cc(-c2ccccc2)n(-c2ccccc2)c1=O`: the activation was 0.61%.

Regarding `O=C(NCC(c1cccs1)N1CCOCC1)c1cc(-c2ccccn2)nc2ccccc12` (stereo not drawn), the activation is 1.98%.

`Cc1ccccc1NC(=S)NNC(=O)c1cccc(Br)c1`: the activation is 2.03%.

Consider `COCc1c(N)c(C)nc(Cl)c1C#N`, for which the activation is -0.99%.

On to `CN=C1C=C/C(=N/N=c2\ccn(O)cc2C)C=C1C`, for which the activation is -3.14%.

Consider `Cc1cc(C)c2[nH]c(=O)c(CN(Cc3ccccc3)C(=S)NCCCN(C)C)cc2c1`, for which the activation is -0.96%.

As for `CCc1cccc(C)c1NC(=O)COC(=O)Cc1ccsc1`, the activation is -0.93%.

Regarding `Cc1cc(=O)oc2cc(OCCC[n+]3ccccc3)ccc12`, the activation was 0.59%.

In the case of `COc1cccc(NC(=O)COC(=O)CCOc2ccccc2OC)c1`, the activation is -1.34%.

In the case of `CC(C)(c1ccccc1)c1ccc(OCCN)cc1`, the activation is 2.87%.

With `CCN1/C(=C\c2ccc3ccccc3[n+]2CC)Sc2cc(C)ccc21`, the activation is 38.4% (active).

`NC(=O)CC[C@@H]1NC(=O)[C@@H]2CCCN2C(=O)c2cc([N+](=O)[O-])cc(F)c2NCCC[C@@H](C(N)=O)NC1=O`: the activation is 1.08%.

`O=C(C1=C[C@H](c2ccc(C(F)(F)F)cc2)C[C@H](OCc2ccc(CO)cc2)O1)N1CCN(Cc2ccccc2)CC1`: the activation is -0.62%.

`COc1ccc(N2C(=O)c3cccc4cccc(c34)C2=O)nn1`: the activation is -0.39%.

On to `O=C1NCC(=O)N(Cc2ccccc2)/C1=C/c1ccccc1`, for which the activation was 0.65%.

In the case of `CC(=O)c1ccc(-c2ccc(Cn3c(C)nc4cc(N)c(C)nc43)cc2)cc1`, the activation was 0.89%.

Regarding `CSc1ncccc1C(=O)OCc1ccc(Br)cc1`, the activation was -0.54%.

With `CCOc1ccc(NC(=O)c2ccccc2NS(C)(=O)=O)cc1`, the activation was 0.2%.

As to `Cc1cc(C)n(Cc2cnc(N3CCOCC3)s2)n1`, the activation is 0.48%.

As to `COc1ccc(-c2cn(-c3ccc(OC)cc3)c(=S)[nH]2)cc1`, the activation is -0.09%.

With `COC(=O)c1ccccc1NC(=O)c1ccccc1NS(C)(=O)=O`, the activation is -1.95%.

As for `Cc1nc(=O)c(-c2ccccc2)c(C)n1-c1ccc(Br)cc1`, the activation is 1.06%.

For the compound `Cc1ccc(N2C(=O)S/C(=C/c3cn(C)c4ccccc34)C2=O)cc1`, the activation was 1.3%.

On to `CC(C)Cc1nc(Cl)c(C#N)c2c1CCC2`, for which the activation is -2.32%.

For `CCOP(=O)(OCC)C(Nc1ccc([N+](=O)[O-])cc1)c1ccc(Cl)cc1` (stereo not drawn), the activation is -1.18%.

Take `Cc1cc(C(=O)NNC(=S)Nc2ccccc2C)cs1`: the activation was 3.43%.

Take `O=C(CCN1CCN(c2ccccc2)CC1)NNC(=S)Nc1ccccc1`: the activation was 2.77%.

With `Cc1cc(C)c(OCCN2CC(C)OC(C)C2)c(Br)c1` (stereo not drawn), the activation was -2.75%.

For the compound `COc1cc(OC)c(-n2c(C)cc(C=O)c2C)cc1Cl`, the activation was -1.14%.

As to `CCOC12CC(C)(C)CC(C)(CC3=C1C(=O)CC(C)(C)C3)C2` (stereo not drawn), the activation was 1.01%.

Consider `COc1ccc(N2C(=O)c3ccccc3NC2c2ccc(OC)c(CN3CCOCC3)c2)cc1` (stereo not drawn), for which the activation is 0.64%.

Consider `CC1Cc2ccccc2N1CC(=O)Nc1ccc(S(N)(=O)=O)cc1` (stereo not drawn), for which the activation is 1.19%.

In the case of `CCOc1ccc2c(=O)c(-c3ccc4c(c3)OCCCO4)c(C)oc2c1`, the activation was -1.72%.

`Cc1nn(-c2ccccc2)c(NC(=O)c2cccs2)c(-c2ccc(Cl)cc2)c1=O`: the activation was -0.42%.

For the compound `CC(C)(C)NC(=O)CN(C(=O)c1csnn1)c1ccccc1-c1ccccc1`, the activation is 1.04%.

On to `CCC(C(=O)OCC(=O)Nc1ccc(C(=O)Nc2ccc(OC)cc2)cc1)c1ccccc1` (stereo not drawn), for which the activation is 2.79%.

In the case of `Cc1ccc2cc(CN(c3ccc(C)c(C)c3)S(C)(=O)=O)c(=O)[nH]c2c1`, the activation was 1.62%.

With `CC(C)(C)C(=O)CSc1nc2ccccc2o1`, the activation is -0.66%.

For the compound `Cc1cc(OCC(=O)NC2CCN(C)CC2)ccc1[N+](=O)[O-]`, the activation was 1.92%.

Consider `CC#CC[N+](C)(C)CCCCCC`, for which the activation was -0.58%.

In the case of `Cc1nn(C)cc1N1C(=O)c2cccc3c(N)ccc(c23)C1=O`, the activation was 23.7% (active).

With `CC(C)C(=O)Nc1cccc(NC(=S)NC(=O)C(c2ccccc2)c2ccccc2)c1`, the activation was 2.14%.

On to `COC(=O)/C(C#N)=C/c1occc1C`, for which the activation is 1.02%.

As for `COc1ccccc1C1CC(=O)n2c(nc(-c3ccccc3)c2-c2ccccc2)S1` (stereo not drawn), the activation was -0.42%.

With `O=C(Nc1nc2ccc([N+](=O)[O-])cc2s1)c1ccncc1`, the activation is 4.01%.

As to `CC(C)c1ccc(NC(=S)NC2CC3C=CC2C3)cc1` (stereo not drawn), the activation was 1.72%.

Turning to `CC(=O)Nc1ccc(S(=O)(=O)Nc2ccc(-c3ccc4nnc(C)n4n3)cc2)cc1`, the activation is 0.58%.

As for `NS(=O)(=O)c1ccc(NC(=O)COC(=O)c2cc3ccccc3oc2=O)cc1`, the activation was 0.38%.

In the case of `Cc1cc2nc3c(=O)n(Cc4ccccc4)c(=O)[nH]c3nc2cc1N`, the activation is 37.4% (active).

As for `COCc1cc(=O)[nH]c(SC)n1`, the activation was 1.98%.

On to `N#C/C(=C/c1ccc(N2CCCCC2)o1)C(=O)NCCc1c[nH]c2ccccc12`, for which the activation is 29.5% (active).

`CC(=O)Oc1ccccc1C(=O)Nc1ncc([N+](=O)[O-])s1`: the activation was 22.2% (active).

With `O=C(/C=C/c1cccs1)NCc1cccnc1`, the activation was 0.53%.

For the compound `COc1ccc(S(=O)(=O)NC(C)C)cc1C(=O)NC1CCCCC1`, the activation is -0.93%.

In the case of `Cc1ccc(O)c(NC(=S)NC(=O)COc2ccc(Br)cc2)c1`, the activation is 30.4% (active).

`COc1cc(-c2cc(C(=O)OCC(=O)Nc3ccc4c(c3)OCO4)c3ccccc3n2)cc(OC)c1OC`: the activation is -1.87%.

Source of the values: PubChem BioAssay AID1424 (The Scripps Research Institute Molecular Screening Center, 2008).
